In experiment [1] the target is T1, C3a anaphylatoxin chemotactic receptor (Homo sapiens) (UniProt Q16581).
T1 sequence (whole entry): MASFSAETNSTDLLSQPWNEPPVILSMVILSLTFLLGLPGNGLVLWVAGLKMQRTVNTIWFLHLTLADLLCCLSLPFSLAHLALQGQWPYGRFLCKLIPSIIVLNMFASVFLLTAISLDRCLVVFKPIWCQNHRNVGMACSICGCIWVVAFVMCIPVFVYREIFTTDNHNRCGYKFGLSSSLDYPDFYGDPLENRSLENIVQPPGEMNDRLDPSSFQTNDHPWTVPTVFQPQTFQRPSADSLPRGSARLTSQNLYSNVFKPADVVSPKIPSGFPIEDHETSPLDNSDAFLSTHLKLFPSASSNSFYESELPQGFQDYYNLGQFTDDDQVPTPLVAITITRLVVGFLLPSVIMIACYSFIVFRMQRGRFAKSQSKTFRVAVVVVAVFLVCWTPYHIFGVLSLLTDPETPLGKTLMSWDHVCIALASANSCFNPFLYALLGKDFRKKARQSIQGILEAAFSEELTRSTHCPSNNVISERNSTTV
In words: Agonist activity at human C3a receptor expressed in RBL-2H3 cells assessed as beta-hexosaminidase activity in cell supernatant by degranulation assay relative to recombinant human C3a. The format is functional, cell-based. The method in brief:
(§1)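 Transfected RBL-2H3 cells kept in DMEM, 10% FCS, 400 mg/liter G-418, 37°C, 5% CO2. Degranulation read as β-hexosaminidase activity in supernatant. Secretion expressed as percent of maximal response to 200 nM recombinant human C3a or 10 nM FLPLAR. EC50, calculated maximum and SEM from iterative curve fitting.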

The target in experiment [2] is T1, C3a anaphylatoxin chemotactic receptor (Homo sapiens). The experiment is described as follows: Antagonist activity at human C3a receptor expressed in RBL-2H3 cells assessed as inhibition of FLPLAR-induced beta-hexosaminidase activity in cell supernatant measuring minimum receptor activity compound preincubated for 10 mins by degranulation assay. In kind it is functional, cell-based. Also on record: scale not given: the % may be the effect or the level left. In short, it runs like this:
(§2)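 RBL-2H3 cells expressing human C3aR (DMEM, 10% FCS, G-418, 37°C) were pretreated with peptide for 10 min before 200 nM recombinant human C3a or 10 nM FLPLAR was added. β-Hexosaminidase release in supernatant was measured as percent of the agonist-alone response. IC50, calculated minimum and SEM came from iterative curve fitting.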

Experiment [3] shares this target. The experiment is described as follows: Antagonist activity at human C3a receptor expressed in RBL-2H3 cells assessed as inhibition of human recombinant C3a -induced beta-hexosaminidase activity in cell supernatant measuring minimum receptor activity compound preincubated for 10 mins by degranulation assay. In kind it is functional, cell-based. Also on record: scale not given: the % may be the effect or the level left. The method in brief:
as §2

Experiment [4] deals with T2, C5a anaphylatoxin chemotactic receptor 1 (Homo sapiens) (UniProt P21730).
T2 sequence (whole entry): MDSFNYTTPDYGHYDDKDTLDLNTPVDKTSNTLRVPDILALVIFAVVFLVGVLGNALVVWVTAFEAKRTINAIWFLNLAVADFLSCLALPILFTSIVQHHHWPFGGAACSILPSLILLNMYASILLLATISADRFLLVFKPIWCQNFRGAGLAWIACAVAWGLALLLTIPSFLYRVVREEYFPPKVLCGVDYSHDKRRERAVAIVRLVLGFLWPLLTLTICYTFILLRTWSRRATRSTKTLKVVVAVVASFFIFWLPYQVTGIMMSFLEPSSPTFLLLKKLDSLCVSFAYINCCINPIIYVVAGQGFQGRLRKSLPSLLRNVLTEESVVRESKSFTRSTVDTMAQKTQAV
In words: Agonist activity at human C5a receptor expressed in RBL-2H3 cells assessed as beta-hexosaminidase activity in cell supernatant up to 1 uM by degranulation assay. The format is functional, cell-based. The method in brief:
(§3)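 Human C5aR-transfected RBL-2H3 cells were tested with peptides up to 1 μM. In the agonist mode, β-hexosaminidase secretion was taken relative to 200 nM human C5a. In the antagonist mode, cells were pretreated with peptide for 10 min before C5a was added.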

Experiment [5] has as its target T2, C5a anaphylatoxin chemotactic receptor 1 (Homo sapiens). The experiment is described as follows: Antagonist activity at human C5a receptor expressed in RBL-2H3 cells assessed as beta-hexosaminidase activity in cell supernatant up to 1 uM compound preincubated for 10 mins by degranulation assay. The format is functional, cell-based. The method in brief:
as §3

Experiment [6] deals with T3, C3a anaphylatoxin chemotactic receptor (Homo sapiens, UniProt Q16581).
T3 sequence (Q16581 whole entry): T1 sequence (whole entry)
The experiment is described as follows: Agonist activity at human C3a receptor expressed in RBL-2H3 cells assessed as beta-hexosaminidase activity in cell supernatant by degranulation assay. In kind it is functional, cell-based. In short, it runs like this: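 Degranulation read as β-hexosaminidase activity in supernatant. Secretion expressed as percent of maximal response to 200 nM recombinant human C3a or 10 nM FLPLAR. EC50, calculated maximum and SEM from iterative curve fitting.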

The target of experiment [7] is T3, C3a anaphylatoxin chemotactic receptor. In words: Antagonist activity at human C3a receptor expressed in RBL-2H3 cells assessed as beta-hexosaminidase activity in cell supernatant compound preincubated for 10 mins by degranulation assay. In kind it is functional, cell-based.
Experiment [8] concerns the target T1, C3a anaphylatoxin chemotactic receptor (Homo sapiens). The experiment is described as follows: Agonist activity at human C3a receptor expressed in RBL-2H3 cells assessed as beta-hexosaminidase activity in cell supernatant by degranulation assay relative to FLPLAR. In kind it is functional, cell-based. The method in brief:
as §1

For experiment [9], the target named is T3, C3a anaphylatoxin chemotactic receptor. In words: Agonist activity at C3a receptor in dbcAMP differentiated human U937 cells assessed as increase in intracellular calcium using […] staining by microplate reader. In kind it is functional, cell-based, U-937. In short, it runs like this: (§4)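 U937 cells grown in RPMI-1640 with 10% FCS at 37°C, 5% CO2, differentiated 48 h in 1 mM dibutyryl cAMP. Intracellular calcium rise read with Fluo-4 dye on a plate reader.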
A general note: A change in cytosolic calcium serves as a functional read-out for many receptors and channels.

The target of experiment [10] is T1, C3a anaphylatoxin chemotactic receptor (Homo sapiens). In words: Agonist activity at C3a receptor in dbcAMP differentiated human U937 cells assessed as increase in intracellular calcium using […] staining by microplate reader relative to FLPLAR. Conditions: U-937. The format is functional, cell-based. In short, it runs like this: as §4

The source made the active and inactive calls. The rule behind the calls is not given here.

In the case of Ac-WWRNRWRENRLGLAR-OH, the Emax (in general, the size of the effect at its maximum, as opposed to the concentration needed) in experiment [1] stood at 62%. Further, the Activity in [2] and in [3] was 62.5% in each case. For the same substance, the result in [4] and in experiment [5] was inactive.

“Ac-WWTRRWRTEKLGLAR-OH [listing 1 of 2 here]”: the EC50 (usually the concentration that produces a half-maximal response) in experiment [6] was 708 nM. The IC50 (as a rule, the concentration that gives 50% inhibition) in experiment [7] is 7.76 nM.

As for Ac-WWSRRWRASKLGLAR-OH, the Emax in experiment [1] and in [8] was 13% throughout. Moreover, the Activity in experiment [2] and in experiment [3] was 40% in each case. Besides, the result in experiment [4] and in experiment [5] was inactive. In experiment [6], the EC50 is 148 nM. For the same substance, in [7], the IC50 was 63.1 nM.

As for “Ac-WWTRRYRASKLGLAR-OH [listing 1 of 2 here]”, the Emax in experiment [1] and in [8] was 29% throughout. Also, the Activity in experiment [2] and in [3] was 42% throughout. In addition, the result in experiment [4] and in experiment [5] was inactive.

In the case of Ac-WWTRRWRADKLGLAR-OH, the values for the Emax in [1], in [8] and in experiment [10] were 79%, 79% and 74%, respectively. For the same substance, the Activity in experiment [2] and in [3] was 68% each time. The result in experiment [4] and in [5] was inactive. Also, the concentration for a half-maximal effect (EC50) in experiment [9] was 490 nM; in experiment [6], 66.1 nM. Also, the IC50 in experiment [7] was 4.57 nM.

In the case of Ac-WWTRRWRGDKLGLAR-OH, the Emax stood at 72% in experiment [1], 72% in experiment [8] and 81% in experiment [10]. The Activity in experiment [2] and in experiment [3] was 70% in each case. The result in experiment [4] and in experiment [5] was inactive. Also, the EC50 was 794 nM in experiment [9] and 25.1 nM in experiment [6]. Besides, the IC50 in [7] is 9.12 nM.

With “Ac-WWTRRWRTDKLGLAR-OH [listing 1 of 2 here]”, the Emax in experiment [1] and in experiment [8] was 43% throughout. Moreover, the Activity in experiment [2] and in experiment [3] was 60% in each case. For the same substance, the outcome in [4] and in experiment [5] was inactive.

With “Ac-WWTRRWRTEKLGLAR-OH [listing 2 of 2 here]”, the Emax in experiment [1] and in experiment [8] was 45% each time. For the same substance, the Activity in experiment [2] and in experiment [3] was 60% throughout. Besides, the outcome in experiment [4] and in experiment [5] was inactive.

Consider Ac-WWDRRWRASKLGLAR-OH, for which the Emax in experiment [1] and in [8] was 14% each time. Also, the Activity in [2] stood at 48%; in [3] it was 24%. Further, the result in [4] and in [5] was inactive.

As to H-WWTRRWRASKLGLAR-OH, in [8], the Emax amounted to 37%. Further, the Activity in experiment [2] worked out at 63%. In addition, the outcome in experiment [4] and in [5] was inactive.

Turning to Ac-WWGKKYRASKLGLAR-OH, the maximum response (Emax) in experiment [8] is 38%. Further, in experiment [3], the Activity is 52%. In addition, the outcome in [4] and in experiment [5] was inactive.

Turning to “Ac-WWTRRYRASKLGLAR-OH [listing 2 of 2 here]”, in experiment [6], the EC50 was 1000 nM. The concentration for half-maximal inhibition (IC50) in experiment [7] is 23.4 nM.

Regarding Ac-WWTRRWRASKLGLAR-OH, the Emax in experiment [1] and in [8] was 35% in each case. Moreover, the Activity in experiment [2] and in [3] was 47% throughout. Further, the result in experiment [4] and in experiment [5] was inactive. Further, in [6], the concentration for a half-maximal effect (EC50) is 195 nM. For the same substance, in experiment [7], the IC50 is 50.1 nM.

Take Ac-WWERRWRASKLGLAR-OH: the Emax in experiment [1] and in experiment [8] was 22% in each case. Besides, the Activity in experiment [2] stood at 61%; in [3], 35%. The outcome in experiment [4] and in experiment [5] was inactive.

On to “Ac-WWTRRWRTDKLGLAR-OH [listing 2 of 2 here]”, for which, in [6], the EC50 was 339 nM. Also, the half-inhibitory concentration (IC50) in [7] is 5.01 nM.

Source of the values: ChEMBL document CHEMBL2062398, “De novo peptide design with C3a receptor agonist and antagonist activities: theoretical predictions and experimental validation” (J Med Chem, 2012).
